Laboratory results as given in ChEMBL document CHEMBL4177764 (J Med Chem, 2018).
Active and inactive are the calls of the source. The calls are words filed in the database; no cut-off is given here.

How the values were obtained:
NCI-H3122 = test: Antiproliferative activity against human NCI-H3122 cells after 72 hrs by CellTiter-Glo luminescent cell viability assay; format: functional, cell-based
KARPAS-299 = test: Antiproliferative activity against human KARPAS299 cells after 72 hrs by CellTiter-Glo luminescent cell viability assay; format: functional, cell-based
SH-SY5Y [1] = test: Antiproliferative activity against human SH-SY5Y cells after 72 hrs in presence of ABCB1 inhibitor tariquidar by CellTiter-Glo luminescent cell viability assay; format: functional, cell-based
Homo sapiens [2] = species on record: Homo sapiens; test: Antiproliferative activity against human CHLA20 cells after 72 hrs in presence of ABCB1 inhibitor tariquidar by CellTiter-Glo luminescent cell viability assay; format: functional, cell-based
Homo sapiens [3] = species on record: Homo sapiens; test: Antiproliferative activity against human CHLA20 cells after 72 hrs by CellTiter-Glo luminescent cell viability assay; format: functional, cell-based
SU-DHL-1 = test: Antiproliferative activity against human SU-DHL1 cells after 72 hrs by CellTiter-Glo luminescent cell viability assay; format: functional, cell-based
SH-SY5Y [4] = test: Antiproliferative activity against human SH-SY5Y cells after 72 hrs by CellTiter-Glo luminescent cell viability assay; format: functional, cell-based
[5] = target: Signal transducer and activator of transcription 3 (Homo sapiens) (UniProt P40763); test: Inhibition of STAT3 phosphorylation at Y705 in human CHLA20 cells at 250 nM after 6 to 48 hrs in presence of ABCB1 inhibitor tariquidar by immunoblot method; format: cell-based
[6] = target: Signal transducer and activator of transcription 3 (Homo sapiens) (UniProt P40763); test: Inhibition of STAT3 phosphorylation at Y705 in human Kelly cells at 250 nM after 6 to 48 hrs by immunoblot method; format: cell-based
[7] = target: Protein cereblon (Homo sapiens) (UniProt Q96SW2); test: Displacement of Atto565-Lenalidomide from CRBN fused with DDB1deltaB (unknown origin) by fluorescence polarization assay
[8] = target: T1, ALK tyrosine kinase receptor (Homo sapiens, UniProt Q9UM73); test: Induction of ALK degradation in human Kelly cells at 100 nM after 8 hrs by immunoblot method; format: cell-based
Procedure, shortened: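 Kelly cells were treated with 100 nM compound for varying times and lysed at each time point. ALK levels were read by immunoblot.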

[9] = target: T1, ALK tyrosine kinase receptor; test: Induction of ALK degradation in human CHLA20 cells at 100 nM after 4 hrs in presence of ABCB1 inhibitor tariquidar by immunoblot method; format: cell-based
Procedure, shortened: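 CHLA20 cells were co-treated with 125 nM tariquidar, then treated with 100 nM compound over a time course. ALK was read by immunoblot.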

T1 sequence (Q9UM73 19-1620 limits assumed): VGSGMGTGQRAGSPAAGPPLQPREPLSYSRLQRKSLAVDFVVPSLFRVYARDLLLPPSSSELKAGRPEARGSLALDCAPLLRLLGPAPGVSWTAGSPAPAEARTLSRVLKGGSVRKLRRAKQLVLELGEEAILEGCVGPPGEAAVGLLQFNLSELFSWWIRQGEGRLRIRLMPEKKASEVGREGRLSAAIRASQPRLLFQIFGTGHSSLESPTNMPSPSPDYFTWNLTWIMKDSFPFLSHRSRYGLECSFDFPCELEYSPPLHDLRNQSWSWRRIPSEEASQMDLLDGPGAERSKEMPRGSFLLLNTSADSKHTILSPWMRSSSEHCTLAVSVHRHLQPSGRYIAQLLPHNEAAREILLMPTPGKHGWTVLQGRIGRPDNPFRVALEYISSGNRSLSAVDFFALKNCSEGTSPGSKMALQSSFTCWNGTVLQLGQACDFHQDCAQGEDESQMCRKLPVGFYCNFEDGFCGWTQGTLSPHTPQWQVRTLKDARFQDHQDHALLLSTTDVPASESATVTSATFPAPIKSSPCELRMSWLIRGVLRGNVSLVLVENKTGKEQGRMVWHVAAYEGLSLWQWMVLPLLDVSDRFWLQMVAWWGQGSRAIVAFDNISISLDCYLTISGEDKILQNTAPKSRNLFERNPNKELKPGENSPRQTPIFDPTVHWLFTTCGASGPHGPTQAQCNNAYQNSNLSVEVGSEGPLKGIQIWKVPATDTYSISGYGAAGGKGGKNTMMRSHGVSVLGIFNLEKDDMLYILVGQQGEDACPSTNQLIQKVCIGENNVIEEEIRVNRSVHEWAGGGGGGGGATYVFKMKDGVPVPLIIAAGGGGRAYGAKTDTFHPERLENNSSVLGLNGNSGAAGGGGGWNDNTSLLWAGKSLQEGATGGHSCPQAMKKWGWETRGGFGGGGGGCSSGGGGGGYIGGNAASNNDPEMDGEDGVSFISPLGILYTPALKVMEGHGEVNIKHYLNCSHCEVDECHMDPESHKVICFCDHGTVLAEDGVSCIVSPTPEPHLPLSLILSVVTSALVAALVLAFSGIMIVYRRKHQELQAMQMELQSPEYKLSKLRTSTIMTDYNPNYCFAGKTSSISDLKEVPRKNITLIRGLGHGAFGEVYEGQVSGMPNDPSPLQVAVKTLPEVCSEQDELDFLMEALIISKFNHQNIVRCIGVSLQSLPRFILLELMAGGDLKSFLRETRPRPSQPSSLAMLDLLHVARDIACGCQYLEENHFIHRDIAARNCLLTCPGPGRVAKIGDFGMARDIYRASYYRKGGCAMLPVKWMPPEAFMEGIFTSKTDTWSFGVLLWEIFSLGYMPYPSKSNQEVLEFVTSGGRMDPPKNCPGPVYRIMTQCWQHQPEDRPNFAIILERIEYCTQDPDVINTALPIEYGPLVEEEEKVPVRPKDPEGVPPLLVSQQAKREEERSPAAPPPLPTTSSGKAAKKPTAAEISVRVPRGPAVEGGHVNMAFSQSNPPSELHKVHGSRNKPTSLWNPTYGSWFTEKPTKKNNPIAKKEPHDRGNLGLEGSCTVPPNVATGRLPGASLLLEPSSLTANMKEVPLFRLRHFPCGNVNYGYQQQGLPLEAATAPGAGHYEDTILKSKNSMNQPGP
Chain of Protein cereblon (Homo sapiens) (Q96SW2 whole entry, the tested form may be a part): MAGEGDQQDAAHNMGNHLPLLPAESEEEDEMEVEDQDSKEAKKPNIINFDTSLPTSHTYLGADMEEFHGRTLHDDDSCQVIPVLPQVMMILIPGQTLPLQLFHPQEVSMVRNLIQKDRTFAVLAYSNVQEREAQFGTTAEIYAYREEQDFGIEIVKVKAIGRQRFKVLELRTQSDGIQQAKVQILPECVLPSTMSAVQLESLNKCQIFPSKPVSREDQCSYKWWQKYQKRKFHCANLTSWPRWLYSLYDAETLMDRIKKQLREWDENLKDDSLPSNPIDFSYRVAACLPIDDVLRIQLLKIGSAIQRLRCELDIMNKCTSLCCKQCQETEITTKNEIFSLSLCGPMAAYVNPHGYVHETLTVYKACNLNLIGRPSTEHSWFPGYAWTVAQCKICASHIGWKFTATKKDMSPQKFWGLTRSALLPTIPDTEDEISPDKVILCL
Chain of Signal transducer and activator of transcription 3 (Homo sapiens) (P40763 whole entry, the tested form may be a part): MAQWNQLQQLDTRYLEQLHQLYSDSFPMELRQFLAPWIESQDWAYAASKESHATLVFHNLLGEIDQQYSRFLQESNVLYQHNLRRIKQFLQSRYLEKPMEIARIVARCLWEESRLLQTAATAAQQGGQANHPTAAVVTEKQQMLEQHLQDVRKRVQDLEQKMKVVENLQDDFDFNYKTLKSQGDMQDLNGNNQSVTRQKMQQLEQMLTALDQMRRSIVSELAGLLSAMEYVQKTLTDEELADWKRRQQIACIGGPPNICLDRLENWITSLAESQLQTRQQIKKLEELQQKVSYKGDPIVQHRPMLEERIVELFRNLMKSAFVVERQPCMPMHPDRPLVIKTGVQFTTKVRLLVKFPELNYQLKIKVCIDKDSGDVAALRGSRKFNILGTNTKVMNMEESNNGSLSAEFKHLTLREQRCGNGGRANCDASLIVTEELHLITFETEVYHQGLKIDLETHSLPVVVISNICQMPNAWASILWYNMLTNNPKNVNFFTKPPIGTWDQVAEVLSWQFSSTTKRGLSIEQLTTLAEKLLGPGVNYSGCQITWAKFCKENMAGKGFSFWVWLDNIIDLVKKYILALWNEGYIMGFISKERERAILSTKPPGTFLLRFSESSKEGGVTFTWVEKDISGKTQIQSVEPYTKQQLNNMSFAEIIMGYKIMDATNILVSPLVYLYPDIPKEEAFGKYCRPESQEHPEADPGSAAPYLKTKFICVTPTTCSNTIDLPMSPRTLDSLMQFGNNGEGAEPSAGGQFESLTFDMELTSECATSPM

Row | SMILES | Activity (NCI-H3122) | Activity (KARPAS-299) | Activity (SH-SY5Y [1]) | Activity (Homo sapiens [2]) | Activity (Homo sapiens [3]) | Activity (SU-DHL-1) | Activity (SH-SY5Y [4]) | inhibition [5] | inhibition [6] | inhibition [7] | Activity [8] | Activity [9]
1 | COc1cc(N2CCC(N3CCN(C)CC3)CC2)ccc1Nc1ncc(Cl)c(Nc2ccccc2S(=O)(=O)C(C)C)n1 | Active | Active | Active | Active | Active | Active | Active |  |  |  |  | 
2 | Cc1cc(Nc2ncc(Cl)c(Nc3ccccc3S(=O)(=O)C(C)C)n2)c(OC(C)C)cc1C1CCNCC1 | Active | Active | Active | Active | Active | Active | Active | inactive | inactive |  |  | 
3 | COc1cc(N2CCN(CCOCCOCCNC(=O)CNc3cccc4c3C(=O)N(C3CCCNC3=O)C4=O)CC2)ccc1Nc1ncc(Cl)c(Nc2ccccc2S(=O)(=O)C(C)C)n1 (stereo unspecified) | inactive | inactive | Active | Active | inactive | inactive | inactive |  |  | inactive | Active | Active
4 | Cc1cc(Nc2ncc(Cl)c(Nc3ccccc3S(=O)(=O)C(C)C)n2)c(OC(C)C)cc1C1CCN(CCOCCOCCNC(=O)CNc2cccc3c2C(=O)N(C2CCCNC2=O)C3=O)CC1 (stereo unspecified) | inactive | inactive | Active | Active | inactive | inactive | inactive |  |  | inactive | Active | Active
